Source: PubChem (several laboratories)
Many of the other results were omitted from the sample, so hits are more common in it than they were.
MPTP inh = permeability transition pore inhibition | hit rate 1.4% among 360,000 | isolated mouse mitochondria, Ca2+ swelling absorbance, 30 min | inhibition, % at 10 µM;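 active means inhibition of 50% or more, scaled per plate between neutral and stimulator controls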;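 further: 0% = DMSO wells given calcium and 100% = 1 mM EGTA wells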
T cruzi repl = T. cruzi replication inhibition; T. cruzi beta-gal in NIH3T3, luminescence, 90 h; inhibition, % (concentration not given with the values); hit rate 1.4% among 300,000; AID 1885;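 active means mean inhibition across valid replicates above about 55%, limit read from the data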;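 further: signal also drops with host cell toxicity which is not excluded here; 0% = plate median of DMSO wells and 100% = zero luminescence signal; higher percent means less beta-gal luminescence so fewer parasites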
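Test system: β-gal T. cruzi (Tulahuen C4) inside NIH/3T3 cells / Quantity: 5,000 cells/well / Measured by: luminescence from GalScreen with 0.05% NP40, read after 60 min / Medium: DMEM plus 2% FBS / Measure: parasite load inhibition, % / Reagent: Tulahuen C4 trypomastigotes, 5000/well / Schedule: co-culture of at least 90 h after 3 h attachment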
Hep lipid drop = modulators of hepatic lipid droplet formation; hit rate 0.4% among 240,000; AID 1656; AML12 mouse hepatocytes, oleate lipid droplets, BODIPY imaging; inhibition, % at 6.5 µM;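 active means lipid droplet intensity inhibited by at least 50%, with more than 500 cells counted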
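System: AML12 hepatocytes (mouse). Probe or stimulus: oleic acid at 100 µM to induce lipid droplet formation. Times: overnight treatment with compound plus oleate. Detection: Image-based BODIPY and DAPI two-channel analysis. Evaluation: percent inhibition of filter-corrected integrated lipid droplet intensity per well.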
DTT redox prof = compounds producing H2O2 with reducing agent – biochemical, NIH compound library profiling, artefact control for MLSCN library redox annotation, primary screen. DTT-dependent redox cycling H2O2, phenol red/HRP absorbance; 100% = 100 µM peroxide control, 0% = buffer. activation, % at 10 µM. hit rate 0.03% among 200,000;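 active means activation of at least 50% relative to the plate's high and low controls in the primary single-dose screen; inactive means activation below 50%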;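 further: compound incubated with DTT at 0.8 mM final as the reducing agent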
L major viab = inhibitors of Leishmania major promastigote growth; Leishmania major promastigotes, resazurin fluorescence viability; inhibition, % at 10 µM; hit rate 9% among 200,000; in the data active means inhibition above about 50%;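 further: promastigotes grown with compound for 44 hours at 28 °C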
Active calls of the source: *; / = no result given.

SMILES	MPTP inh	T cruzi repl	Hep lipid drop	DTT redox prof	L major viab
COc1ccc(-c2nnc(SC(C(=O)c3c[nH]c4ccccc34)c3ccccc3)n2N)cc1OC (centres undefined)	4.3	17.7	8.8	0.6	56.9*
COCCN(C(=O)c1cc(CN2C(=O)c3ccccc3C2=O)ccc1OC)c1c(N)n(CC(C)C)c(=O)[nH]c1=O	-0.6	/	/	/	/
CCCOc1ccc(-c2nn(-c3ccccc3)cc2/C=C2\SC(N)=NC2=O)cc1C	0.3	55.7*	8.7	-0.1	15.8
COc1cccc(C(=O)/C=C/Nc2ccc(S(=O)(=O)Nc3cccc(C(C)=O)c3)cc2)c1	30.3	4.5	/	-4.8	82.1*
O=C(Nc1nnc(-c2ccccc2Cl)o1)c1ccco1	-1.8	-3.6	-2.8	-1.3	-2.5
Cc1ccc(S(=O)(=O)N/N=C\c2ccc(Cl)c([N+](=O)[O-])c2)cc1	4.9	-12.0	-4.8	-0.6	-0.2
OC(COc1cccc2ccccc12)CN1CCOCC1 (centres undefined)	-0.2	/	/	/	/
CN1CCN(C(=O)/C=C/c2c(F)cccc2Cl)CC1	0.2	4.1	3.5	/	/
CC(=O)c1ccc(NC(=O)COC(=O)c2nc(Cl)ccc2Cl)cc1	-1.2	-10.4	0.8	-2.0	-4.2
CC(=O)c1ccc(NC(=O)c2cc(Cl)sc2Cl)cc1	5.9	-9.4	12.8	0.4	-2.5
CC(=O)Nc1ccc(Nc2ccc3c4c(cc(=O)n3C)-c3ccccc3C(=O)c24)cc1	3.5	55.8*	3.8	-0.1	-3.6
Cc1nn(-c2cccc(Cl)c2)c(Cl)c1/C=N/NC(=O)c1cccnc1	2.1	-1.3	2.5	0.1	71.1*
O=c1[nH]c(C2CCN(S(=O)(=O)c3ccccc3C(F)(F)F)CC2)nc2c1nnn2Cc1cccc(F)c1	0.7	23.2	-2.1	/	/
CC1(C)CC(=O)C2=C(C1)OC(N)=C(C#N)C2c1cc2c(cc1[N+](=O)[O-])OCO2 (centres undefined)	1.1	9.0	3.3	0.3	65.3*
CCCCN(C)C1CCN(C(=S)Nc2ccc(OCC)cc2)CC1	-0.3	34.3	1.0	0.4	82.4*
CC(C)CCN1CCN(Cc2nc(-c3ccc(F)cc3)cs2)CC1CCO (centres undefined)	0.1	41.9	-1.6	-0.9	82.2*
O=C(COc1ccccc1)N1CCN=C1SCc1cccnc1	2.7	-2.0	/	1.5	65.2*
C/C(=N\NC(=O)c1nnn(-c2nonc2N)c1CSc1ccc(C)cc1)c1cccs1	0.1	/	/	/	/
CCN1C=C(Cc2cccs2)C2=C(C1)C(c1cccs1)C(C#N)=C(N)O2 (centres undefined)	0.3	43.8	/	0.0	55.5*
O=C(Cc1ccc(F)cc1)N1CCN=C1SCc1ccc([N+](=O)[O-])cc1	2.9	5.6	-29.5	0.7	33.0
Cc1cc(N)n2ncc(-c3ccccc3)c2n1	0.0	-8.8	6.3	1.0	15.1
CC1(C(=O)NS(=O)(=O)c2ccc(C#N)cc2)CCN1C(=O)C1(c2ccccc2)CCCC1 (centres undefined)	-0.6	/	/	/	/
COc1ccc(/C=C/C(=O)N2CCN(c3ccccn3)CC2)c2ccccc12	-0.3	2.9	6.5	-0.2	-2.9
Cc1onc(-c2ccccc2Cl)c1C(=O)N[C@@H](C)c1ccccc1	1.7	0.8	/	/	/
COc1ccc(S(=O)(=O)Nc2ccccc2C(=O)OC2CCCN(C)C2)cc1OC (centres undefined)	-2.8	2.5	1.0	-0.8	100.0*
SMILES	MPTP inh	T cruzi repl	Hep lipid drop	DTT redox prof	L major viab
CSc1ccc(C(=S)N2CCCCCC2)cc1	-0.5	-5.2	5.8	/	/
Cc1ccc(C(NC(=O)NCCCN2CCOCC2)=C(Cl)Cl)cc1F	7.0	-25.4	-1.1	0.5	81.3*
Cc1cc(Cl)c2oc(C(=O)N(C)Cc3ccon3)c(C)c2c1	-1.1	34.4	3.0	/	/
Cc1ccc(C)n1-c1ccc(N2CCOCC2)c([N+](=O)[O-])c1	2.2	12.4	-11.6	/	/
CCCN(CCC)c1nc(-c2ccccn2)nc2ccccc12	2.8	58.3*	-35.3	/	/
CCc1n(CC(O)COC2CCCCC2)c2ccccc2[n+]1C (centres undefined)	-0.7	7.0	-16.2	-0.4	-1.5
O=C(c1cc(N2C(=O)C3C4CCC(C4)C3C2=O)ccc1Cl)N1CCCCCC1 (centres undefined)	2.6	8.2	-8.4	-0.2	-4.1
CC(=O)c1ccc(OCC(C)C)c(CN2CCCCC2)c1	2.3	9.5	/	-1.7	85.7*
CNC(=S)NCc1ccc2[nH]c(C)cc2c1	-0.7	-7.5	-4.1	-0.8	-7.0
